Screens as filed in PubChem BioAssay.
NPY-Y1 antag: NPY-Y1 (human) receptor antagonism. HEK293-CNG Y1 cells, membrane potential fluorescence; NPY at EC95, then isoproterenol. inhibition, % at 3.6 µM. hit rate 1% among 200,000;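 active = inhibition above the campaign mean inhibition of all tested compounds plus 3 SD, cut at about 20% in these data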;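 also: 0% = DMSO wells given NPY plus isoproterenol and 100% = isoproterenol alone without NPY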
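Assay system: HEK293 cells with Y1 receptor plus CNG channel | Probe or stimulus: NPY (25 nM), isoproterenol (1 µM), Ro 20-1724 (25 µM) | Timing: Compound incubation 1 h at room temperature, readout 45 min post-stimulation | Measured by: Membrane-potential fluorescent dye readout | Benchmarks: High control isoproterenol alone, low control NPY with isoproterenol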
NPY Y2 blocker: blocks the human neuropeptide Y Y2 receptor | NPY-Y2 expressing cells, antagonist mode | inhibition, % at 2.7 µM | hit rate 0.99% among 140,000 | AID 793; in the data active = inhibition above about 17%;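 also: 0% = vehicle with agonist challenge and 100% = reference antagonist with challenge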
Target sequence (P49146 whole entry, looked up): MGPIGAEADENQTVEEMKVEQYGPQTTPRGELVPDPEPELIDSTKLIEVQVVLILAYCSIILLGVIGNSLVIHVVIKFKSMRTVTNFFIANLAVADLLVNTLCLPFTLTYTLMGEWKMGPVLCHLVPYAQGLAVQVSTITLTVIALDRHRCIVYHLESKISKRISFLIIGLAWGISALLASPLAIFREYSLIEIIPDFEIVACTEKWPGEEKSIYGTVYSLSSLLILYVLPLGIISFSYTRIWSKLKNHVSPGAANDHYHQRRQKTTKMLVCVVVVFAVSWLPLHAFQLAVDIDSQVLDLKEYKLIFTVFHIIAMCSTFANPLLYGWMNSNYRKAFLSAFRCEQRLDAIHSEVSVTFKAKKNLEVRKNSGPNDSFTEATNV
NPY1 pot ag: potentiates or activates human NPY-Y1 receptor; P25929; NPY-Y1 expressing cells, potentiator/agonist activation; activation, % at 3.6 µM; hit rate 0.37% among 220,000; AID 1304; in the data active = activation above about 33%, passing the limit was not always enough;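 also: cells stimulated with NPY at EC10 then isoproterenol at EC100; 0% = low agonist plus stimulus and 100% = saturating agonist plus stimulus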
S1P4 agonist: agonists of human S1P4 receptor; hit rate 0.35% among 220,000; S1P4-expressing cell line, agonist reporter assay; activation, % at 4.98 µM; AID 1509; in the data active = activation above about 11%;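 also: 0% = DMSO vehicle and 100% = reference agonist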
S1P4 antag: human S1P4 receptor antagonism; O95977; S1P4-expressing cells, antagonist mode, reporter read-out; inhibition, % at 4.98 µM; hit rate 0.26% among 220,000; in the data active = inhibition above about 29%;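 also: 0% = wells stimulated with agonist and 100% = vehicle wells without agonist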
NPY-Y2 PAM-ag: potentiates or activates human NPY-Y2 receptor. cells expressing NPY-Y2, potentiator/agonist read-out. activation, % at 3.6 µM. hit rate 0.45% among 220,000. AID 1359; in the data active = activation above about 27%;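 also: cells stimulated with NPY near EC25 plus isoproterenol at EC100; 0% = vehicle plus submaximal agonist and 100% = vehicle plus saturating agonist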
NPY-Y1 antag ct: human NPY-Y1 antagonism in NPY-Y2 counter-screen; inhibition, % at 3.6 µM; AID 1256; hit rate 19% among 710; cell-based NPY-Y1 antagonism counterscreen; shares compounds with NPY Y2 blocker;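 also: cells challenged with NPY then isoproterenol with cAMP sensed through a CNG channel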
NPY-Y2 ant conf: confirmation of human neuropeptide Y receptor Y2 antagonists | shares compounds with NPY Y2 blocker | HEK293 NPY-Y2 CNG channel, membrane potential fluorescence | inhibition, % at 2.8 µM | hit rate 32% among 710 | AID 1257;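 active = mean inhibition of triplicate wells above the hit cutoff set in the primary screen, cut at about 17% in these data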;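 also: 0% = DMSO with NPY challenge and 100% = BIIE0246 high control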
NPY-Y1 ant conf: human NPY-Y1 antagonism, confirmation | shares compounds with NPY-Y1 antag | HEK293-CNG NPY-Y1, membrane potential fluorescence, cAMP; NPY challenge against isoproterenol-raised cAMP | inhibition, % at 3.6 µM | hit rate 21% among 1,200;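 also: 0% = vehicle with agonist plus stimulus and 100% = stimulus alone without agonist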
NPY2 antag ctr: antagonizes human NPY-Y2, counter-screen to NPY-Y1 antagonists | shares compounds with NPY-Y1 antag | HEK293 NPY-Y2 CNG membrane potential fluorescence, antagonism; cells given NPY, then isoproterenol | inhibition, % at 3.6 µM | hit rate 28% among 1,200; in the data active = inhibition above about 17%;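 also: 0% = DMSO with agonist challenge and 100% = reference antagonist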
Starred values were filed as active, the others as inactive; . = no result given. Most compounds without a hit are left out; they make up all but 2.4% or so of the library. Rule as the data show it, unless noted: active = inhibition above about 20%; inactive = the rest.

SMILES | NPY-Y1 antag | NPY Y2 blocker | NPY1 pot ag | S1P4 agonist | S1P4 antag | NPY-Y2 PAM-ag | NPY-Y1 antag ct | NPY-Y2 ant conf | others
CC(CC(=O)Nc1ccncc1)c1ccccc1 (configuration not stated) | -5.5 | 4.0 | 10.7 | 2.6 | -7.6 | 9.0 | . | .
CN(C)S(=O)(=O)c1cc(NC(=O)CN2CCc3ccccc32)ccc1Cl | -5.6 | . | 6.9 | -0.8 | -7.9 | -17.2 | . | .
O=C(COC(=O)c1c2c(nc3ccccc13)CCCCC2)NCc1ccc2c(c1)OCO2 | 16.6 | 24.9* | -21.1 | 2.7 | -23.1 | -19.5 | 22.5* | 13.9
Cc1ccc(N=C(NOC(=O)c2ccccc2)c2nonc2N)c(C)c1 | 8.9 | 24.6* | -1.8 | -2.8 | -7.2 | -22.8 | 6.7 | 3.5
Cc1cc(OCC(O)CN2CCN(C)CC2)ccc1C(C)C (configuration not stated) | 5.3 | -0.4 | -19.7 | 0.9 | 0.8 | 2.5 | . | .
CCOC(=O)CSC1=NC(=O)/C(=C/c2ccc(OC)cc2)S1 | 3.8 | -5.3 | -5.6 | 1.0 | 2.2 | 1.7 | . | .
Cc1ccc(C)c(NS(=O)(=O)c2cc(C(=O)Nc3ccccc3-c3ccccc3)ccc2C)c1 | 4.7 | 22.4* | 18.3 | 2.6 | -7.4 | -40.7 | 0.3 | 117.1*
CCOc1ccccc1NC(=O)COC(=O)C(CC)c1ccccc1 (configuration not stated) | 1.3 | . | -3.8 | -0.2 | 9.9 | 3.7 | . | .
O=C(Nc1ccc(CN2CCOCC2)cc1)c1ccc(-c2ccc(Br)cc2)o1 | 30.5* | 13.2 | -59.6 | -2.7 | -10.3 | -39.5 | . | . | NPY-Y1 ant conf=12.2;NPY2 antag ctr=21.5*
COC(=O)c1cc([N+](=O)[O-])c(-n2cncn2)c([N+](=O)[O-])c1 | 28.2* | . | 1.2 | 0.1 | -0.5 | -7.8 | . | . | NPY-Y1 ant conf=-3.1;NPY2 antag ctr=-3.7
COC(=O)c1sccc1NC(=S)N1CCN(c2ccccc2F)CC1 | 4.5 | 18.3* | -6.7 | 0.1 | -9.9 | -15.7 | 12.6 | 11.5
CCCOc1ccc(Br)cc1/C=N/O | 17.2 | 18.4* | -49.4 | -2.9 | -7.8 | -2.9 | 20.6* | 9.0
CC(C)c1ccc(/C=C/C(=O)N2CCc3ccccc3C2)cc1 | 3.1 | 17.6* | -7.5 | 0.4 | 6.2 | -7.9 | 28.6* | 24.5*
O=C(/C=C/c1cccnc1)c1cc(F)ccc1O | . | . | -9.3 | -0.1 | 11.3 | -3.6 | . | .
Cc1cc(C)n(-c2nnc(C)n2/N=C/c2ccccc2OCc2ccccc2Cl)n1 | 10.7 | 17.5* | -3.9 | -1.3 | -3.9 | -3.0 | 20.1* | 10.8
COc1ccccc1CC(=O)Nc1ccc(-c2noc(COc3ccc(Br)cc3)n2)cc1 | 14.7 | 6.6 | -8.5 | 0.7 | -23.9 | -8.6 | . | .
N/C(=N\OC(=O)COc1ccccc1Cl)c1ccc(Cl)cc1 | 8.4 | 17.9* | -23.0 | 2.8 | -17.0 | -23.9 | 5.6 | 10.2
O=C(Nc1nnc(-c2cccs2)o1)c1cccc(F)c1 | 1.4 | 4.4 | -19.9 | -0.5 | -0.5 | -5.7 | . | .
COc1ccc(C(=O)Nc2nc3cc4c(cc3s2)OCO4)c(OC)c1 | . | . | -28.8 | 0.4 | 0.7 | -9.5 | . | .
C=CCOC(=O)C1C(=O)CC(C)(O)C(C(=O)OCC=C)C1c1ccc(OCC)cc1 (configuration not stated) | 13.8 | 21.9* | -16.0 | -0.3 | -1.4 | -31.6 | 15.6 | 8.8
COc1ccc(NC(=O)COC(=O)c2c3c(nc4ccccc24)CCCC3)cc1 | 13.3 | 21.4* | -29.8 | -0.9 | -2.0 | -20.6 | 8.7 | 5.9
Cc1ccc(-c2nc3ncccc3o2)cc1NC(=O)COc1ccccc1 | 2.7 | 20.8* | -22.7 | -2.8 | 16.7 | 1.8 | 7.7 | 5.5
CNC(=O)c1csc(-c2ccncc2)n1 | 15.1 | 0.8 | -8.4 | -1.6 | -1.4 | -25.3 | . | .
CCN(CC)c1ccc(C2C(C(=O)OC(C)C)C(=O)CC(C)(O)C2C(=O)OC(C)C)cc1 (configuration not stated) | 19.8 | 18.5* | -6.9 | -1.1 | 9.6 | 9.6 | 5.7 | 4.6
